The source of these data is paper PMC6905387 (ACS chemical biology, 2018).

Series [1] has as its target T1, SmTGR (Schistosoma mansoni, UniProt Q962Y6).
T1 sequence (Q962Y6 1-598): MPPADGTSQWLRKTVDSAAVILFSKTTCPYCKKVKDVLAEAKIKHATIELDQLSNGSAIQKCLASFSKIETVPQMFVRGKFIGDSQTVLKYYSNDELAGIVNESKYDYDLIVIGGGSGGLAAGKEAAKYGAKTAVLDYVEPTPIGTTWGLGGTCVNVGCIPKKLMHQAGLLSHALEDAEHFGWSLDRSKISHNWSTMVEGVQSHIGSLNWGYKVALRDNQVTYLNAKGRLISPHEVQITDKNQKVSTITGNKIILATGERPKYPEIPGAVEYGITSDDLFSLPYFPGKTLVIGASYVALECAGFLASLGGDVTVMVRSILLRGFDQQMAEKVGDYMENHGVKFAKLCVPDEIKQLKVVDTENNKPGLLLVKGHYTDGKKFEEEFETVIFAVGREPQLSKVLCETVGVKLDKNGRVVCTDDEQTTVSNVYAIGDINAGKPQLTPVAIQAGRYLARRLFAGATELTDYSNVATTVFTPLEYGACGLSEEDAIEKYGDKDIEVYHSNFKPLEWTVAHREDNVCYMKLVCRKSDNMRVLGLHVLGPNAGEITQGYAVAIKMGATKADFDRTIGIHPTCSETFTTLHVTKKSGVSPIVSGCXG
Description: SmTGR enzymatic assay. Type of series: biochemical.

The next series concerns adult worms. Description: Schistosomicidal activity against ex vivo adult worms. The arrangement: species or system Schistosoma mansoni. Summed up:
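Adult Schistosoma mansoni were perfused from mice seven weeks after infection. They were cultured for 24 hr in RPMI with 10% fetal calf serum, 10 mM glutamine and 1X penicillin/streptomycin before test compound was added. Untreated worms served as controls. Worms were checked daily and scored dead when no movement was seen.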

Series [2] is described as follows: Behaviour of compound in worm culture medium. Format: physicochemical.
In series [3] the test system is Mammalian TrxR. To be noted: ref Bioassays AID 588453 and AID 588456, cited from earlier work.
Series [4] deals with Mammalian TrxR. Kind of series: Mammalian TrxR inhibition. Format: biochemical. The settings on record: in words.
The subject of series [5] is TGR activity in treated worms. Description: Inhibition of TGR in treated ex vivo worms. Details: species or system Schistosoma mansoni. The settings on record: adult worms cultured with 50 μM compound, versus DMSO-treated worms.
A further series concerns schistosomula. Description: Schistosomicidal activity against ex vivo schistosomula. The arrangement: species or system Schistosoma mansoni. Summed up: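 Schistosomula were made by mechanical transformation of cercariae from infected Biomphalaria glabrata, then isolated on a Percoll gradient. They were cultured for 24 hr in M-199 with 10% fetal calf serum before test compound was added. Untreated larvae served as controls. Survival was followed by daily observation, and larvae without movement were scored dead.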

The next series concerns the target T2, hGR (Homo sapiens, UniProt P00390).
T2 sequence (P00390 44-522): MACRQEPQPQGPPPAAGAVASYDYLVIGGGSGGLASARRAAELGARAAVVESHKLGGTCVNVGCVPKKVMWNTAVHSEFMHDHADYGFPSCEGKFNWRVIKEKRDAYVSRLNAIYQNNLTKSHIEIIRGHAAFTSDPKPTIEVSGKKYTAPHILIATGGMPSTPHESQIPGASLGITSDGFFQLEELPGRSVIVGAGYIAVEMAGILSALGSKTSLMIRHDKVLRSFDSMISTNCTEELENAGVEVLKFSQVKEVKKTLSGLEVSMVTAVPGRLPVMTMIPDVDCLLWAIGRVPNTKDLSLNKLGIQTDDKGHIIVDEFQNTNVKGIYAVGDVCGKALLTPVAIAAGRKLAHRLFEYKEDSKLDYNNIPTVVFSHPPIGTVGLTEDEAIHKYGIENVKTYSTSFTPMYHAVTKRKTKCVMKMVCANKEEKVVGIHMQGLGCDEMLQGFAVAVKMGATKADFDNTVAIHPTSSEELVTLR
Kind of series: Activity against human glutathione reductase. To be noted: results not shown. Type of series: biochemical.

Series [6] has as its target T1, SmTGR. Description: Steady state experiments varying NADPH at saturating DTNB. Format: biochemical.

“Also recorded” adds a separate entry of the source.

As a reminder, the IC50 is the concentration needed to halve the response being measured. `O=C(O)c1ccc2ncccc2n1` [CID: 12426408, 1,5-Naphthyridine-2-carboxylic acid] displayed a half-maximal inhibitory concentration (IC50) against SmTGR [1] of 2600 µM.

On to `CCOC(=O)c1c(C)oc2c1c(CN1CCN(CCO)CC1)c(O)c1ccccc12` [Compound 6, ethyl 5-hydroxy-4-{[4-(2-hydroxyethyl)piperazin-1-yl]methyl}−2-methylnaphtho[1,2-b]furan-3-carboxylate], for which the Adult worms killed in the series on adult worms (10 μM, in five days) came out at 9%; in the series on adult worms (50 μM, in four days) it was 100%. Also, the “Solubility behaviour in culture medium” value in [2] was “initially precipitated in the culture medium then slowly dissolved over the following hours”. Also, the half-inhibitory concentration (IC50) in the series with Mammalian TrxR [3] (read-out: Mammalian TrxR IC50) was 1.12 µM; against SmTGR [1] it was 0.06 µM. In the series on Mammalian TrxR [4], the “Selectivity for SmTGR over hTrxR” value is “high selectivity”. For the same compound, at SmTGR [1] (IC50 of 6 compared with IC50 of 5), the “Fold more potent than 5 (SmTGR IC50)” value was 2000 fold. The “GR (GSH disulfide reduction) activity in treated worms” value in series [5] is “significant inhibition”. For the same compound, the “TrxR (DTNB reduction) activity in treated worms” value in series [5] is “significant inhibition”. In addition, the Schistosomula killed in the series with schistosomula (10 μM, in five days) is on record as 100%; in the series on schistosomula (50 μM, in 24 hr), “killed all schistosomula”.

The compound `NCCCCN1CCN(CCO)CC1` [Compound 3, 2-[4-(4-aminobutyl)piperazin-1-yl]ethanol] yielded an IC50 on SmTGR [1] greater than 10000 µM.

At SmTGR [1], `O=C(O)c1ccc(CN2CCN(CCO)CC2)nc1` [CID: 80159879, 6-((4-(2-Hydroxyethyl)piperazin-1-yl)methyl)nicotinic acid] displayed an IC50 of 4400 µM.

Consider `O=C(O)c1ccc2cccnc2n1` [Compound 1, 1,8-naphthyridine-2-carboxylate], for which the Adult worms killed with adult worms (10 μM, in five days) worked out at 0%; in the series on adult worms (50 μM, in five days) it was 13%. In addition, the “Activity against hGR” value at hGR is “no detectable activity”. The “Inhibition of mammalian hTrxR (in words)” value with Mammalian TrxR [3] is listed as “does not inhibit; also recorded: undetectable inhibition”. Moreover, the “Mammalian TrxR IC50” value in the series with Mammalian TrxR [3] is recorded as “Inactive”. Besides, in the series with Mammalian TrxR [4], the “Selectivity for SmTGR over hTrxR” value is “high selectivity”. Besides, the “Inhibition mechanism versus NADPH” value on SmTGR [6] (NADPH 0.01 to 1 mM, DTNB 3 mM) was “mixed competitive inhibition mechanism”. In addition, on SmTGR [6] (at 3 mM DTNB), the “KIS, binding of inhibitor to NADPH-bound enzyme (estimated)” value is 4.8 mM. For the same compound, the Schistosomula killed in the series with schistosomula (10 μM, in five days) was determined as 0%; with schistosomula (50 μM, in five days), 11%.

In the case of `O=S(=O)(O)CCN1CCN(CCO)CC1` [Compound 4, 4-(2-Hydroxyethyl)-1-piperazineethanesulfonic acid], the IC50 at SmTGR [1] was found to be 3300 µM.

With `OCCN1CCN(CCO)CC1` [Compound 2, 1,4-bis(2-hydroxyethyl)piperazine], at SmTGR [1] (6-His-tagged SmTGRwt 20 nM, 10 min preincubation with NADPH 100 μM, DTNB 3 mM), the “SmTGR IC50” value was “inactive”.

Take `O=C(O)c1ccc2ccccc2c1` [CID: 7123, 2-Naphthoic acid]: at SmTGR [1], the 50% inhibitory concentration (IC50) was determined as 1100 µM.

For `OCCN1CCN(Cc2cc(Cl)c3cccnc3c2O)CC1` [Compound 5, 5-chloro-7-((4-(2-hydroxyethyl)piperazin-1-yl)methyl)quinolin-8-ol], the Adult worms killed stood at 27% in the series with adult worms (10 μM, in five days) and 88% in the series on adult worms (50 μM, in five days). The “Inhibition of mammalian hTrxR (in words)” value in the series with Mammalian TrxR [3] was “undetectable inhibition”. Also, the “Mammalian TrxR IC50” value with Mammalian TrxR [3] is on record as “Inactive”. Also, the “Selectivity for SmTGR over hTrxR” value in the series with Mammalian TrxR [4] is recorded as “high selectivity”. The half-inhibitory concentration (IC50) at SmTGR [1] worked out at 120 µM. The “GR (GSH disulfide reduction) activity in treated worms” value in [5] is reported as “significant inhibition”. Also, the “TrxR (DTNB reduction) activity in treated worms” value in [5] is “significant inhibition”. In addition, the Schistosomula killed in the series with schistosomula (10 μM, in five days) was 80%; in the series with schistosomula (50 μM, in 24 hr), “killed all schistosomula”.
